# Screens as filed in PubChem BioAssay.
# F508del corr: CFTR F508del correction in bronchial cells | CFBE cells, YFP halide quenching; stimulated with forskolin plus potentiator P3; % fluorescence drop versus neutral controls | activity (quench increase), % at 7.58 µM | actives 0.36% (n = 350,000) | AID 720511;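 active = mean added fluorescence quench of at least 8% versus neutral control, with both replicates also reaching 8%; inconclusive = only one of the mean or replicate conditions met; inactive = mean below 8% and not both replicates reaching 8%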;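 also: cells transiently co-express mutant CFTR-F508del with the halide-sensitive YFP; corrector assay measuring rescue of mutant channel to the surface after 24 h compound exposure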
# C2C12 statin: suppression of simvastatin myotoxicity. rescue of ATP level, % at 7.49 µM. C2C12 myotubes + simvastatin, ATP luminescence, 48 h; scaled: DMSO 0, geranylgeraniol control 100. AID 602340. actives 0.78% (n = 330,000);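 active = mean ATP rescue above about 67%, or every replicate alone reaching that limit, limit read from the data, passing the limit was not always enough; inconclusive = no clear call, values can overlap the other calls; inactive = mean under the limit and some replicate under it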;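 also: myotubes were challenged with 10 µM simvastatin during compound exposure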
# PDI turbidity: inhibitors of human protein disulfide isomerase. inhibition, % at 10 µM. actives 0.052% (n = 350,000). PDI insulin aggregation turbidity, A650, 90 min. AID 588391;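 active = mean inhibition across replicates of 30% or more, whatever share of single replicates reach that level; inconclusive = mean inhibition below 30% while every single replicate reaches 30%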
# ERp5 block: blocks human ERp5 reductase activity on insulin | actives 0.05% (n = 350,000) | ERp5 insulin aggregation, absorbance 650 nm, 90 min | Q15084 | inhibition, % at 9.99 µM;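 active = mean replicate inhibition above about 25%, with every replicate also reaching it, limit read from the data, passing the limit was not always enough; inconclusive = only one of those two criteria met; inactive = neither criterion met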
# Target sequence (Q15084 whole entry, looked up): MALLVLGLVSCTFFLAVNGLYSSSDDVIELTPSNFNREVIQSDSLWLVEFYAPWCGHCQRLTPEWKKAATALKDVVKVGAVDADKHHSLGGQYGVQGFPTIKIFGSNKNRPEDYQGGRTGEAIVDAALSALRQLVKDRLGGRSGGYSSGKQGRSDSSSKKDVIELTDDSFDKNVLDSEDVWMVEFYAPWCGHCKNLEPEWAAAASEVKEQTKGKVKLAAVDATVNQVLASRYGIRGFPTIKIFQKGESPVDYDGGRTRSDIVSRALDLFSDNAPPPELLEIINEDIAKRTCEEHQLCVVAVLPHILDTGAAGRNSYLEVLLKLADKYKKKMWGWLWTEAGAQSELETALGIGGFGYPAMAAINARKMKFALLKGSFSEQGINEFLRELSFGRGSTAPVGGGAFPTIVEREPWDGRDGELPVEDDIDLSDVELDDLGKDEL
# DENV2 CPE rescue: protects cells from dengue virus 2 cytopathic effect. DENV2-infected cells, cytopathic effect rescue, plate reader. actives 1.7% (n = 350,000). CPE inhibition, % at 9.99 µM; in the data active = CPE inhibition above about 20%, passing the limit was not always enough; inconclusive = no clear call, values can overlap the other calls; tested in BHK-21 cells;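 also: 0% = median of neutral control wells and 100% = median of positive control wells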
# Cneo AK release: causes C. neoformans cell lysis. adenylate kinase release luminescence, 4 h; normalised: neutral wells 0, clomiphene wells 100. lysis activity, % at 15 µM. actives 0.2% (n = 360,000). AID 651654;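 active = mean lysis activity across replicates of at least 80%, whatever share of replicates individually reach that level; inactive = mean lysis activity below 80%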
#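 Test system: log-phase Cryptococcus neoformans yeast cells; Quantity: yeast cell density of 5 × 10^6 cells/mL; Buffer or medium: YPD; Doses: single compound concentration per well; Timing: 4 h at 37 °C static, read 1 h later; Measured by: AK luminescence; Read-out basis: lysis from increased AK signal; Control set: Clomiphene as positive control.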
# An asterisk follows results filed as active; ? = inconclusive; . = no result shown; ! = not confirmed by another sample. Shown are actives, neighbours in structure and some others; about 2.3% of the full set was active somewhere.
SMILES,F508del corr,C2C12 statin,PDI turbidity,ERp5 block,DENV2 CPE rescue,Cneo AK release
Cc1ccc(S(=O)(=O)Nc2ccc3c(c2)CC(=O)N([C@H](C)CO)C[C@H](C)[C@@H](CN(C)Cc2ccc(C(F)(F)F)cc2)O3)cc1,3,115*,.,.,.,.
COc1ccc(C(C)NC(=O)c2ccccc2Cl)cc1OC (stereo not given),0,.,0,2,64*,-1
O=C(NCCCCNC(=O)c1ccc(Cl)s1)c1ccc(Cl)s1,.,108*,-3,.,.,-1
CNCCCC1c2ccccc2C=Cc2ccccc21,-5,-1,-7,7,26*,1
O=C(Nc1cccc(S(=O)(=O)C(F)F)c1)c1ccc(S(=O)(=O)N2CCOCC2)cc1,.,95*,-4,.,.,-1
C[C@H]1CCCCO[C@H](CN(C)C(=O)Nc2ccccc2)[C@@H](C)CN([C@@H](C)CO)C(=O)c2cc(NC(=O)Nc3ccc(C(F)(F)F)cc3)ccc2O1,?,.,.,.,60*,.
C[C@@H]1CN([C@H](C)CO)C(=O)c2cc(NC(=O)Nc3ccc(F)cc3)ccc2O[C@@H](C)CCCCO[C@@H]1CN(C)C(=O)C1CCCCC1,-2,.,.,1,12,-1
C=C1C(=O)O[C@@H]2[C@H]1[C@@H](OC(=O)/C(C)=C/C)C/C(C)=C\C(=O)/C=C(\C)[C@@H]2O,9.7*,59,1,2,-20,3
COc1ccccc1-c1cn(CC[C@H]2CC[C@@H](NS(=O)(=O)c3ccccc3C)[C@H](CO)O2)nn1,1,15,.,2,2,-1
Cn1ncc(N=Cc2ccccc2O)c1C(=O)Nc1ccccc1,.,118*,-1,.,.,1
C[C@@H]1CN([C@H](C)CO)C(=O)c2cccc(N(C)C)c2O[C@@H]1CN(C)S(=O)(=O)c1cn(C)cn1,-5,-6,.,5,-7,-1
COc1ccc(CN(C)C[C@@H]2OCCCC[C@H](C)Oc3ccc(NS(=O)(=O)c4ccc(Cl)cc4)cc3C(=O)N([C@H](C)CO)C[C@@H]2C)cc1,2,.,.,-9,-12,0
C[C@H](CO)N1C[C@H](C)[C@@H](CN(C)Cc2ccc(Cl)c(Cl)c2)OCCCC[C@H](C)Oc2ccc(NC(=O)Nc3cccc4ccccc34)cc2C1=O,-2,.,.,-4,33*,-3
Cc1ccc(S(=O)(=O)N(C)C[C@@H]2Oc3c(NC(=O)Nc4ccccc4)cccc3C(=O)N([C@@H](C)CO)C[C@@H]2C)cc1,-7,-9,.,-4,-1,-8
O=C(N[C@@H]1CC[C@@H](CCn2cc(C3(O)CCCC3)nn2)O[C@H]1CO)C1CCCC1,-2,-6,.,7,21*,-2
COc1ccc(NC(=O)N(C)C[C@H]2OCCCC[C@H](C)Oc3ccc(NS(=O)(=O)c4cn(C)cn4)cc3C(=O)N([C@H](C)CO)C[C@@H]2C)cc1,6,-4,1,-16,25*!,2
O=C(Nc1ccccc1)N[C@@H]1CC[C@H](CCn2cc(C3(O)CCCC3)nn2)O[C@H]1CO,1,-5,.,2,-11,46
CN(C[C@H]1[C@H](c2ccccc2)[C@@H](CO)N1C(=O)C1CC1)C(=O)c1ccccn1,0,-7,.,.,?,0
Cc1[nH]nc2c1/C(=N\O)CC(C)(C)C2,.,101*,0,.,.,1
Cc1cccc(-c2ccc([C@H]3[C@H]4CN(S(=O)(=O)c5cccc(C)c5)CCCCN4[C@H]3CO)cc2)c1,-5,.,.,-2,29*,1
Cc1noc(C)c1NC(=O)Nc1ccc2c(c1)C(=O)N(C)[C@H]1CC[C@H](CC(=O)N[C@H]3CCN(Cc4ccccc4)C3)O[C@H]1CO2,1,-9,.,?,0,86*
CC(=O)NC[C@H]1[C@H](c2ccc(-c3ccccc3F)cc2)[C@H](CO)N1C(=O)C1CC1,-1,-3,.,-1,53*,0
O=C(c1cccnc1)N1CC2(C1)[C@@H](c1ccccc1)[C@@H](CO)N2CC1CC1,3,.,.,-3,20*,.
C[C@@H]1CN([C@H](C)CO)C(=O)c2c(c3ccccc3n2C)-c2ccccc2CO[C@H]1CN(C)Cc1ccc2c(c1)OCCN2C,-2,2,10,0,28*!,2
